The IC50 is the midpoint of a concentration-inhibition curve. High values mean lower potency, low ones higher potency.

Converted amounts (≈) assume the structure as drawn.

The first experiment relates to SW-620. Put plainly: Cytotoxicity against human SW620 cells after 72 hrs by MTT assay. Format: functional, cell-based. The following applies: SW-620, 72 h. The method, boiled down:
(§1)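 Cells harvested from 70–80% confluent cultures by trypsin/EDTA and seeded at 5000 cells/well in DMEM for 24 h. Compounds were dissolved in DMSO and diluted in medium to 0.5–20, with final DMSO below 1%. After 72 h at CO2, MTT was added for 3 h at 37 °C. Medium was replaced with DMSO and OD read at 540 nm. IC50 ± SD, three independent experiments.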
In general terms: Formazan colour is commonly taken as a measure of viable cells.
Turning to `C=C(C)[C@@H]1CC[C@]2(C(=O)O)CC[C@]3(C)[C@H](CC[C@@H]4[C@@]5(C)CC[C@H](O)C(C)(C)[C@@H]5CC[C@]43C)[C@@H]12` [BETULINIC ACID], the IC50 came to 13.3 µg/mL (≈ 29 µM).
Still for that read-out and setting: to `C=C(C)[C@@H]1CC[C@]2(C(=O)O)CC[C@]3(C)[C@H](CC[C@@H]4[C@@]5(C)Cc6c([nH]c7cc(Cl)cc(Cl)c67)C(C)(C)[C@@H]5CC[C@]43C)[C@@H]12` belongs more than 20 µg/mL; to `C=C(C)[C@@H]1CC[C@]2(C(=O)O)CC[C@]3(C)[C@H](CC[C@@H]4[C@@]5(C)Cc6c([nH]c7c(Cl)cccc67)C(C)(C)[C@@H]5CC[C@]43C)[C@@H]12`, 2 µg/mL (≈ 3.56 µM); to `CC(C)[C@@H]1CC[C@]2(C(=O)O)CC[C@]3(C)[C@H](CC[C@@H]4[C@@]5(C)Cc6c(n(C)c7ccccc67)C(C)(C)[C@@H]5CC[C@]43C)[C@@H]12`, more than 20 µg/mL.

For a further experiment, the system named is K562. Put plainly: Cytotoxicity against human K-562 cells after 72 hrs by MTT assay. Type of experiment: functional, cell-based. The following applies: K562, 72 h.
Take `C=C(C)[C@@H]1CC[C@]2(C(=O)O)CC[C@]3(C)[C@H](CC[C@@H]4[C@@]5(C)CC[C@H](O)C(C)(C)[C@@H]5CC[C@]43C)[C@@H]12` [BETULINIC ACID]: it took 3.25 µg/mL (≈ 7.12 µM) to reach half-maximal inhibition (IC50).
Compound `C=C(C)[C@@H]1CC[C@]2(C(=O)O)CC[C@]3(C)[C@H](CC[C@@H]4[C@@]5(C)Cc6c([nH]c7cc(Cl)cc(Cl)c67)C(C)(C)[C@@H]5CC[C@]43C)[C@@H]12` had an IC50 of more than 20 µg/mL.
The same measure, in the same setting: for `C=C(C)[C@@H]1CC[C@]2(C(=O)O)CC[C@]3(C)[C@H](CC[C@@H]4[C@@]5(C)Cc6c([nH]c7c(Cl)cccc67)C(C)(C)[C@@H]5CC[C@]43C)[C@@H]12` the value was 9.26 µg/mL (≈ 16.5 µM); for `CC(C)[C@@H]1CC[C@]2(C(=O)O)CC[C@]3(C)[C@H](CC[C@@H]4[C@@]5(C)Cc6c(n(C)c7ccccc67)C(C)(C)[C@@H]5CC[C@]43C)[C@@H]12`, 10.8 µg/mL (≈ 20 µM).

The next experiment deals with PA-1. Put plainly: Cytotoxicity against human PA-1 cells after 72 hrs by MTT assay. Format: functional, cell-based. The settings on record: PA-1, 72 h. The method, boiled down: as §1
Take `C=C(C)[C@@H]1CC[C@]2(C(=O)O)CC[C@]3(C)[C@H](CC[C@@H]4[C@@]5(C)CC[C@H](O)C(C)(C)[C@@H]5CC[C@]43C)[C@@H]12` [BETULINIC ACID]: the midpoint of inhibition, the IC50, lay at 11.5 µg/mL (≈ 25.2 µM).
As to `C=C(C)[C@@H]1CC[C@]2(C(=O)O)CC[C@]3(C)[C@H](CC[C@@H]4[C@@]5(C)Cc6c([nH]c7cc(Cl)cc(Cl)c67)C(C)(C)[C@@H]5CC[C@]43C)[C@@H]12`, the IC50 was more than 20 µg/mL.
Same read-out and setting: to `C=C(C)[C@@H]1CC[C@]2(C(=O)O)CC[C@]3(C)[C@H](CC[C@@H]4[C@@]5(C)Cc6c([nH]c7c(Cl)cccc67)C(C)(C)[C@@H]5CC[C@]43C)[C@@H]12` belongs 6.39 µg/mL (≈ 11.4 µM); to `CC(C)[C@@H]1CC[C@]2(C(=O)O)CC[C@]3(C)[C@H](CC[C@@H]4[C@@]5(C)Cc6c(n(C)c7ccccc67)C(C)(C)[C@@H]5CC[C@]43C)[C@@H]12`, more than 20 µg/mL.

In another experiment the test system is DU-145. Put plainly: Cytotoxicity against human DU145 cells after 72 hrs by MTT assay. Format: functional, cell-based. The following applies: DU-145, 72 h. The method, boiled down: as §1
`C=C(C)[C@@H]1CC[C@]2(C(=O)O)CC[C@]3(C)[C@H](CC[C@@H]4[C@@]5(C)CC[C@H](O)C(C)(C)[C@@H]5CC[C@]43C)[C@@H]12` [BETULINIC ACID] came in with an IC50 of more than 20 µg/mL.
On the same count and under the same terms, to `C=C(C)[C@@H]1CC[C@]2(C(=O)O)CC[C@]3(C)[C@H](CC[C@@H]4[C@@]5(C)Cc6c([nH]c7cc(Cl)cc(Cl)c67)C(C)(C)[C@@H]5CC[C@]43C)[C@@H]12` belongs more than 20 µg/mL.
Compound `C=C(C)[C@@H]1CC[C@]2(C(=O)O)CC[C@]3(C)[C@H](CC[C@@H]4[C@@]5(C)Cc6c([nH]c7c(Cl)cccc67)C(C)(C)[C@@H]5CC[C@]43C)[C@@H]12` came in with an IC50 of 11.7 µg/mL (≈ 20.7 µM).
For `CC(C)[C@@H]1CC[C@]2(C(=O)O)CC[C@]3(C)[C@H](CC[C@@H]4[C@@]5(C)Cc6c(n(C)c7ccccc67)C(C)(C)[C@@H]5CC[C@]43C)[C@@H]12`, the IC50 was more than 20 µg/mL.

Another experiment deals with A549. Put plainly: Cytotoxicity against human A549 cells after 72 hrs by MTT assay. The settings on record: A549, 72 h. Type of experiment: functional, cell-based. The method, boiled down:
as §1
`C=C(C)[C@@H]1CC[C@]2(C(=O)O)CC[C@]3(C)[C@H](CC[C@@H]4[C@@]5(C)CC[C@H](O)C(C)(C)[C@@H]5CC[C@]43C)[C@@H]12` [BETULINIC ACID] returned an IC50 of 3 µg/mL (≈ 6.57 µM).
The same measure, in the same setting: for `C=C(C)[C@@H]1CC[C@]2(C(=O)O)CC[C@]3(C)[C@H](CC[C@@H]4[C@@]5(C)Cc6c([nH]c7cc(Cl)cc(Cl)c67)C(C)(C)[C@@H]5CC[C@]43C)[C@@H]12` the value was 5.5 µg/mL (≈ 9.22 µM); for `C=C(C)[C@@H]1CC[C@]2(C(=O)O)CC[C@]3(C)[C@H](CC[C@@H]4[C@@]5(C)Cc6c([nH]c7c(Cl)cccc67)C(C)(C)[C@@H]5CC[C@]43C)[C@@H]12`, 8.7 µg/mL (≈ 15.5 µM).
Same read-out and setting: to `CC(C)[C@@H]1CC[C@]2(C(=O)O)CC[C@]3(C)[C@H](CC[C@@H]4[C@@]5(C)Cc6c(n(C)c7ccccc67)C(C)(C)[C@@H]5CC[C@]43C)[C@@H]12` belongs 6.5 µg/mL (≈ 12 µM).

The next experiment relates to MIA PaCa-2. Put plainly: Cytotoxicity against human MIA PaCa2 cells after 72 hrs by MTT assay. Format: functional, cell-based. The settings on record: MIA PaCa-2, 72 h. The method, boiled down: as §1
Compound `C=C(C)[C@@H]1CC[C@]2(C(=O)O)CC[C@]3(C)[C@H](CC[C@@H]4[C@@]5(C)CC[C@H](O)C(C)(C)[C@@H]5CC[C@]43C)[C@@H]12` [BETULINIC ACID] came in with an IC50 of 10.3 µg/mL (≈ 22.6 µM).
Regarding `C=C(C)[C@@H]1CC[C@]2(C(=O)O)CC[C@]3(C)[C@H](CC[C@@H]4[C@@]5(C)Cc6c([nH]c7cc(Cl)cc(Cl)c67)C(C)(C)[C@@H]5CC[C@]43C)[C@@H]12`, the IC50 is more than 20 µg/mL.
`C=C(C)[C@@H]1CC[C@]2(C(=O)O)CC[C@]3(C)[C@H](CC[C@@H]4[C@@]5(C)Cc6c([nH]c7c(Cl)cccc67)C(C)(C)[C@@H]5CC[C@]43C)[C@@H]12`: the IC50 amounted to 11.6 µg/mL (≈ 20.6 µM).
Still for that read-out and setting: for `CC(C)[C@@H]1CC[C@]2(C(=O)O)CC[C@]3(C)[C@H](CC[C@@H]4[C@@]5(C)Cc6c(n(C)c7ccccc67)C(C)(C)[C@@H]5CC[C@]43C)[C@@H]12` the value was 5.4 µg/mL (≈ 9.93 µM).

The test system of another experiment is HBL-100. Put plainly: Cytotoxicity against human HBL100 cells after 72 hrs by MTT assay. Type of experiment: functional, cell-based. The settings on record: HBL-100, 72 h. The method, boiled down: as §1
For `C=C(C)[C@@H]1CC[C@]2(C(=O)O)CC[C@]3(C)[C@H](CC[C@@H]4[C@@]5(C)CC[C@H](O)C(C)(C)[C@@H]5CC[C@]43C)[C@@H]12` [BETULINIC ACID], the IC50 was 5.02 µg/mL (≈ 11 µM).
On to `C=C(C)[C@@H]1CC[C@]2(C(=O)O)CC[C@]3(C)[C@H](CC[C@@H]4[C@@]5(C)Cc6c([nH]c7cc(Cl)cc(Cl)c67)C(C)(C)[C@@H]5CC[C@]43C)[C@@H]12`, for which the IC50 is more than 20 µg/mL.
The compound `C=C(C)[C@@H]1CC[C@]2(C(=O)O)CC[C@]3(C)[C@H](CC[C@@H]4[C@@]5(C)Cc6c([nH]c7c(Cl)cccc67)C(C)(C)[C@@H]5CC[C@]43C)[C@@H]12` had an IC50 of 11.8 µg/mL (≈ 21 µM).
`CC(C)[C@@H]1CC[C@]2(C(=O)O)CC[C@]3(C)[C@H](CC[C@@H]4[C@@]5(C)Cc6c(n(C)c7ccccc67)C(C)(C)[C@@H]5CC[C@]43C)[C@@H]12` had an IC50 of 14.1 µg/mL (≈ 26 µM).

For the next experiment, the system named is NIH3T3. Put plainly: Selectivity index, ratio of IC50 for mouse NIH3T3 cells to IC50 for human SW620 cells.
Conditions: not given
Type of experiment: functional.
As for `C=C(C)[C@@H]1CC[C@]2(C(=O)O)CC[C@]3(C)[C@H](CC[C@@H]4[C@@]5(C)Cc6c([nH]c7c(Cl)cccc67)C(C)(C)[C@@H]5CC[C@]43C)[C@@H]12`, the “Ratio IC50” value came out at 6.

Another experiment has as its system NIH3T3. Put plainly: Cytotoxicity against mouse NIH3T3 cells after 72 hrs by MTT assay. Format: cell-based. The following applies: NIH3T3, 72 h. The method, boiled down: as §1
`C=C(C)[C@@H]1CC[C@]2(C(=O)O)CC[C@]3(C)[C@H](CC[C@@H]4[C@@]5(C)CC[C@H](O)C(C)(C)[C@@H]5CC[C@]43C)[C@@H]12` [BETULINIC ACID] came in with an IC50 of 4.37 µg/mL (≈ 9.57 µM).
For `C=C(C)[C@@H]1CC[C@]2(C(=O)O)CC[C@]3(C)[C@H](CC[C@@H]4[C@@]5(C)Cc6c([nH]c7cc(Cl)cc(Cl)c67)C(C)(C)[C@@H]5CC[C@]43C)[C@@H]12`, half-maximal inhibition (IC50) was put at 4.1 µg/mL (≈ 6.87 µM).
Still for that read-out and setting: to `C=C(C)[C@@H]1CC[C@]2(C(=O)O)CC[C@]3(C)[C@H](CC[C@@H]4[C@@]5(C)Cc6c([nH]c7c(Cl)cccc67)C(C)(C)[C@@H]5CC[C@]43C)[C@@H]12` belongs 11.8 µg/mL (≈ 21 µM).
With `CC(C)[C@@H]1CC[C@]2(C(=O)O)CC[C@]3(C)[C@H](CC[C@@H]4[C@@]5(C)Cc6c(n(C)c7ccccc67)C(C)(C)[C@@H]5CC[C@]43C)[C@@H]12`, the IC50 is more than 20 µg/mL.
